For 27 variants, nonsense suppression results are on record in the RNAGym collection of RNA variant scans (doi:10.1101/gad.245936.114).

This sample holds only a part of the variants without activity.

B1: tRNA (parent)
chain: CUCUCGGUAGCCAAGUUGGUUUAAGGCGCAAGACUUUAAUUUAUCACUACGAAAUCUUGAGAUCGGGCGUUCGACUCGCCCCCGGGAGAUUUUUUCCUCGAGCAA

The variants in the data set derive from B1. Kind of data set: nonsense suppression (GFP-seq) (ratio to wild type); higher = more function; SUP4oc tRNA, yeast GFP reporter sort-seq. Put shortly: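 To measure nonsense suppression, tRNA variants from a library carrying ~3% random mutations were integrated into the yeast genome alongside RFP and a GFP ochre reporter under galactose control. Growth took place in raffinose/galactose medium supplemented with 80 mg/L adenine, followed by sorting into GFP/RFP bins and Illumina sequencing of each bin (phred ≥30). For each variant with ≥100 reads and ≥30 cells, the bin median GFP/RFP values were weighted by its estimated cell share per bin and referenced to the unmutated parent tRNA.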
Turning to CUCUCGGUAGCCAAGUUGGUUUAUGGCGCAAGACGUUAAUUUAUCACUACGAAAUCUUGAGAUCGGGCGUUCGACUCGCCCCCGGGAGGUUUUUUCCUCGAGCAA [A24U U35G A89G], the nonsense suppression was ≤ 0.026.

Regarding CUCUCGGUAGCCAAGUUGGUUUAUGGCGUAAGACUUUAAUUUAUCACUACGAAAUCUUGAGAUCGGGCGUUCGACUCGCCCCCGGGAGAUUUUUUCCUCGAGCAA [A24U C29U], the nonsense suppression was 0.233.

With CUCUCGGUAGCCAAGUUGGUUUAGGGCGCAAGACUUUAAUUUAUCACUACGAAAUCUUGAGAUCGGGCGUUCGACUCGUCCCCGGGAGAUUUUUUCCUCGAGCAA [A24G C79U], the nonsense suppression stood at 0.0352.

CUCUCGGUAGCCAAGUUGGUUUAUGGCGCAAGACUUUAAUUUAUCACUACGAAAUCUUGGGAUCUGGCGUUCGACUCGCCCCCGGGACGUUUUUUCCUCGAGCAA [A24U A60G G65U G88C A89G]: the nonsense suppression was ≤ 0.026.

As to CUCUCGGUAGCCAAGUUGGUUUAGGGCGCAAGACUUUAAUUUAUCACUACGAAAUCUUGAGAUCGGGCGUUCGACUCGCCCCCGAGAGAUUUUUUCCUCGAGCAA [A24G G85A], the nonsense suppression worked out at 0.189.

In the case of CUCUCGGUAGCCAAGUUGGUUUAUGGCGCAAGACUUUAAUUUAUCACUACGAAAUCUUGAGAUCGGGCGUUCGACUCGCCCCCGCGAGAUUUUUUCCUCGAGCAA [A24U G85C], the nonsense suppression was ≤ 0.026.

Consider CUCUCGGUAGCCAAGUUGGUUUAUGGCGCAAGACUUUAAUUUAUCACUACGAAAUCUUGAGAUCGGGCGUUCGACUCGCCCCCGAGAGAUUUUUUCCUCGAGCAA [A24U G85A], for which the nonsense suppression was found to be 0.327.

For CUCUCGGUAGCCAAGUUGGUUUAUGGCGCAAGACUUUAAUUUAUCACUACGAAAUCUUGAGAUCGGGCGUUCGACUCGCCCCCGUGAGAUUUUUUCCUCGAGCAA [A24U G85U], the nonsense suppression came to 0.0597.

CUCUCGGUAGCCAAGUUGGUUUAAAGCGAAAGACUUUAAUUUAUCACUACGAAAUCUUGAGAUCGGGCGUUCGACUCGCCCCCCGGAGAUUUUUUCCUCGAGCAA [G25A C29A G84C]: the nonsense suppression came out at 0.027.

CUCUCGGUAGCCAAGUUGGUUUAGGGCGCAAGACUUUAAUUUAUCACUACGAAAUCUUGAAAUCGGGCGUUCGACCCGCCCCCGGGAGAUUUUUUCCUCGAGCAA [A24G G61A U76C]: the nonsense suppression amounted to 0.0509.

As for CUCUCGGUAGCCAAGUUGGUUUAUGGCGCAAGACUUUAAUUUAUCACUACGAAAUCUUGAGAUCGGGCGUUCGACUCGCCCUCGGGAGAUUUUUUCCUCGAGCAA [A24U C82U], the nonsense suppression is 0.0571.

As for CUCUCGGUAGCCAAGUUGGUUUAUGGCGCAAGACUUUAAUUUAUCACUACGAAAUCUUGAGAUCGGGCGUUCGACUCUCCCCCGGGAGAUUUUUUCCUCGAGCAA [A24U G78U], the nonsense suppression is 0.0565.

CUCUCGGUAGCCAAGUUGGUUUAAAGCGCAAGACUUUAAUUUAUCACUACGAAAUCUUGAGAUCGGGCGUUCGAGUCACCCCCGGGAGAUUUUUUCCUCGAGCAA [G25A C75G G78A]: the nonsense suppression was ≤ 0.026.

As to CUCUCGGUAGCCAAGUUGGUUUAUGGCGCAAGACUUUAAUUUAUCACUACGAAACCUUGAGAUCGGGCGUUCGACUCGCCCCCGGGAGAUUUUUUCCUCGAGCAA [A24U U55C], the nonsense suppression is 0.104.

Consider CUCUCGGUAGCCAAGUUGGUUUAUGGCGCAAGACUUUAAUUUAUCACUACGAAAUCUCGAGAUCGGGCGUUCGACUCGCCCCCGAGAGAUUUUUUCCUCGAGCAA [A24U U58C G85A], for which the nonsense suppression was ≤ 0.026.

Regarding CUCUCGGUAGCCAAGUUGGUUUAGGGCGCAAGACUUUAAUUUAUCACUACGAAAUCUUGAGAUCGGGCGUUCGAAUCGCCCCCGGGAGAUUUUUUCCUCGAGCAA [A24G C75A], the nonsense suppression was found to be 0.24.

As to CUCUCGGUAGCCAAGUUGGUUUAGGGCGCAAGACUUUAAUUUAUCACUACGAAAUCUUGAGAUCGGGCGUUCGAUUCGCCCCCGGGAGAUUUUUUCCUCGAGCAA [A24G C75U], the nonsense suppression worked out at 0.185.

For the variant CUCUCGGUAGCCAAGUUGGUUUAUGGCGCAAGACUUUAAUUUAUCACUACGAAAUCUUGAGAUCGGGCGUUGGACUCGCCCCCGGGAGAUUUUUUCCUCGAGCAA [A24U C72G], the nonsense suppression stood at 0.03.

As for CUCUCGGUAGCCAAGUUGGUUUAAAGCGCCAGACUUUAAUUUAUCACUACGAAAUCUUGAGAUCGGGCGUUCGACUCGCCCCCGGGAGAUUUUUUCCUCGAGCAA [G25A A30C], the nonsense suppression was ≤ 0.026.

For CUCUCGGUAGCCAAGUUGGUUUAGGGCGCAAGACUUUAAUUUAUCACUACGAAACCUUGAGAUCGGGCGUUCGACUCGCCCCCGGGAGAUUUUUUCCUCGAGCAA [A24G U55C], the nonsense suppression came out at 0.0553.

CUCUCGGUAGCCAAGUUGGUUUAUGGCGCAAGACUUUAAUUUAUCACUACGAAAUCUUGAGAUCGGGCGUUCGACUCGCCCCCGGGGGAUUUUUUCCUCGAGCAA [A24U A87G]: the nonsense suppression turned out to be 0.147.

In the case of CUCUCGGUAGCCAAGUUGGUUUAUGGCGCAAGACUUUAAUUUAUCACUACGAAAUCUUGAGAUCGGGCGUUCGACCCGCCCCCGGGAGAUUUUUUCCUCGAGCAA [A24U U76C], the nonsense suppression was found to be 0.131.

Turning to CUCUCGGUAGCCAAGUUGGUUUAGGGCGCAAGACUUUAAUUUAUCACUACGAAAUCUUAAGAUCGGGCGUUCGACUCGCCCCCGGGAGAUUUUUUCCUCGAGCAA [A24G G59A], the nonsense suppression was ≤ 0.026.

For CUCUCGGUAGCCAAGUUGGUUUAGGGCGCAAGACUUUAAUUUAUCACUACGAAAUCUUCAGAUCGGGCGUUCGACUCGCCCCCGGGAGAUUUUUUCCUCGAGCAA [A24G G59C], the nonsense suppression was ≤ 0.026.

Consider CUCUCGGUAGCCAAGUUGGUUUAGGGCGCAAGACUUUAAUUUAUCACUACGAAAUCUUGAGAUCGGGCGUUCGACUCGGCCCCGGCAGAUUUUUUCCUCGAGCAA [A24G C79G G86C], for which the nonsense suppression was ≤ 0.026.

Consider CUCUCGGUAGCCAAGUUGGUUUAUGGCGCAAGACUUUAAUUUAUCACUACGAAAUCUUGAGAUCGGGCGUUCGACUCGCCCCCGAGGGAUUUUUUCCUCGAGCAA [A24U G85A A87G], for which the nonsense suppression worked out at 0.215.

With CUCUCGGUAGCCAAGUUGGUUUAGGGCGCAAGACUUUAAUUUAUCACUACGAAAUCUUGAGAUCGGGAGUUCGACUCGCCCGCUGGAGAUUUUUUCCUCGAGCAA [A24G C68A C82G G84U], the nonsense suppression was ≤ 0.026.
